What all share (type): functional
Assay [1] concerns Candida albicans. The experiment in a line: Antifungal activity against Candida albicans 10231 at 100 uM after 24hrs relative to amphotericin B. Summed up:
(§1)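 Broth microdilution in RPMI-1640. Peptides come from DMSO stocks, final DMSO ≤2%, at final 200 and 100 μM. Inoculum is 1–5 × 10^3 CFU/mL from strains grown 24 h at 35 °C on Sabouraud-chloramphenicol agar. […] Growth control carries matched DMSO; amphotericin B defines 100% inhibition. Run in duplicate.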

In assay [2] the test system is Candida tropicalis. Briefly: Antifungal activity against Candida tropicalis C 131 at 200 uM after 24 hrs relative to amphotericin B. Summed up:
as §1

Assay [3] deals with Candida tropicalis. Briefly: Antifungal activity against Candida tropicalis C 131 at 100 uM after 24 hrs relative to amphotericin B. Summed up: as §1
The subject of assay [4] is Cryptococcus neoformans. The experiment in a line: Antifungal activity against Cryptococcus neoformans ATCC 32264 at 25 uM after 48 hrs relative to amphotericin B. As to conditions: ATCC 32264, 48 h. The essentials: (§2)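 Microplate assay in RPMI-1640 with DMSO-dissolved peptide, final DMSO ≤2%. Inoculum is 1–5 × 10^3 CFU/mL from slants grown 24 h at 35 °C. Plates are held 48 h at 35 °C in a moist, dark chamber and read at OD405. Inhibition is taken against a DMSO-matched growth control after sterility-well subtraction; amphotericin B is set as 100%. Duplicate determinations.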

Assay [5] has as its system Cryptococcus neoformans. The experiment in a line: Antifungal activity against Cryptococcus neoformans ATCC 32264 at 12.5 uM after 48 hrs relative to amphotericin B. The note with it: ATCC 32264, 48 h. Summed up:
as §2

The test system of assay [6] is Cryptococcus neoformans. The experiment in a line: Antifungal activity against Cryptococcus neoformans ATCC 32264 at 6.25 uM after 48 hrs relative to amphotericin B. As to conditions: ATCC 32264, 48 h. The essentials:
as §2

Assay [7] has as its system Cryptococcus neoformans. Briefly: Antifungal activity against Cryptococcus neoformans ATCC 32264 at 3.25 uM after 48 hrs relative to amphotericin B. The note with it: ATCC 32264, 48 h. Summed up:
as §2

Assay [8] deals with Cryptococcus neoformans. Briefly: Antifungal activity against Cryptococcus neoformans ATCC 32264 at 1.62 uM after 48 hrs relative to amphotericin B. As to conditions: ATCC 32264, 48 h. The essentials:
as §2

Assay [9] has as its system Cryptococcus neoformans. Briefly: Antifungal activity against Cryptococcus neoformans ATCC 32264 at 0.81uM after 48 hrs relative to amphotericin B. The note with it: ATCC 32264, 48 h. The essentials: as §2
For assay [10], the system named is Cryptococcus neoformans. Briefly: Antifungal activity against Cryptococcus neoformans ATCC 32264 at 0.40 uM after 48 hrs relative to amphotericin B. The note with it: ATCC 32264, 48 h. Summed up:
as §2

Assay [11] has as its system Cryptococcus neoformans. The experiment in a line: Antifungal activity against Cryptococcus neoformans ATCC 32264 at 200 uM after 48 hrs relative to amphotericin B. As to conditions: ATCC 32264, 48 h. The essentials:
as §2

The test system of assay [12] is Cryptococcus neoformans. Briefly: Antifungal activity against Cryptococcus neoformans ATCC 32264 at 100 uM after 48 hrs relative to amphotericin B. As to conditions: ATCC 32264, 48 h. Summed up:
as §2

Assay [13] concerns Candida albicans. The experiment in a line: Antifungal activity against Candida albicans 10231 at 200 uM after 24 hrs relative to amphotericin B. The essentials: as §1
In assay [14] the test system is Cryptococcus neoformans. The experiment in a line: Antifungal activity against Cryptococcus neoformans ATCC 32264 at 50 uM after 48 hrs relative to amphotericin B. The note with it: ATCC 32264, 48 h. Summed up: as §2

What is called inhibition is the percentage by which the read-out fell short of the control. Low values mean little suppression, high ones strong suppression. With H-HFKWGKFV-NH2, the values for the inhibition at 100 µM in assay [1], in assay [3] and in assay [12] were 0%, 0% and 38%, respectively. Moreover, the inhibition at 200 µM in assay [2] was 22%; in [11] it was 97%; in [13] it was 72%. The inhibition at 25 µM in [4] was determined as 0%. In [5], the inhibition at 12.5 µM came to 0%. The substance further came in with an inhibition at 6.25 µM in assay [6] of 0%. In addition, the inhibition at 3.25 µM in [7] stood at 0%. In assay [8], this substance yielded an inhibition at 1.62 µM of 0%. Moreover, at 0.81 µM the inhibition in assay [9] was 0%. The inhibition at 0.4 µM in [10] came out at 0%.
Take H-HFKWGKYV-NH2: the inhibition at 100 µM in assay [1] stood at 0%; in assay [3], 0%; in assay [12] it was 50%. Besides, the values for the inhibition at 200 µM in [2], in [11] and in [13] were 0%, 83% and 15%, respectively. Besides, the inhibition at 50 µM in [14] is 50%. The inhibition at 25 µM in assay [4] was 49%. This substance gave an inhibition at 12.5 µM in assay [5] of 40%. The substance further yielded an inhibition at 6.25 µM in assay [6] of 31%. The substance also returned an inhibition at 3.25 µM in [7] of 36%. For the same substance, in assay [8], the inhibition at 1.62 µM was 33%. The inhibition at 0.81 µM in [9] was found to be 31%. The inhibition at 0.4 µM in assay [10] amounted to 26%.
Turning to H-HFRWGKFV-NH2, the inhibition at 100 µM in assay [1] was determined as 5%; in [3], 9%; in assay [12] it was 15%. Further, the results for the inhibition at 200 µM in assay [2], in assay [11] and in [13] were 19%, 77% and 61%, respectively. In addition, at 50 µM the inhibition in assay [14] was 15%. The substance also came in with an inhibition at 25 µM in assay [4] of 2%. In [5], this substance showed an inhibition at 12.5 µM of 0%. The substance further returned an inhibition at 6.25 µM in assay [6] of 0%. Further, in [7], the inhibition at 3.25 µM worked out at 0%. In addition, the inhibition at 1.62 µM in assay [8] was found to be 0%. For the same substance, the inhibition at 0.81 µM in assay [9] turned out to be 0%. In [10], this substance registered an inhibition at 0.4 µM of 0%.
With H-HFRWGKPV-NH2, the inhibition at 100 µM was 0% in assay [1], 0% in [3] and 9% in assay [12]. In addition, the results for the inhibition at 200 µM in assay [2], in assay [11] and in assay [13] were 0%, 24% and 0%, respectively. At 50 µM the inhibition in assay [14] was 0%. Also, the inhibition at 25 µM in assay [4] came out at 0%. Further, testing at 12.5 µM in assay [5] gave an inhibition of 0%. Besides, in assay [6], the inhibition at 6.25 µM amounted to 0%. Moreover, in assay [7], at 3.25 µM the inhibition was 0%. This substance also gave an inhibition at 1.62 µM in [8] of 0%. This substance yielded an inhibition at 0.81 µM in assay [9] of 0%. Moreover, in assay [10], the inhibition at 0.4 µM came out at 0%.
On to H-HFRWGKYV-NH2, for which the inhibition at 100 µM in assay [1] is 0%; in [3], 0%; in [12], 58%. Further, the inhibition at 200 µM was determined as 21% in assay [2], 99% in assay [11] and 43% in [13]. The same substance showed an inhibition at 50 µM in [14] of 56%. Besides, the inhibition at 25 µM in [4] was found to be 41%. This substance registered an inhibition at 12.5 µM in assay [5] of 28%. For the same substance, the inhibition at 6.25 µM in [6] worked out at 24%. Besides, in [7], testing at 3.25 µM gave an inhibition of 10%. The substance also yielded an inhibition at 1.62 µM in assay [8] of 6%. In assay [9], this substance displayed an inhibition at 0.81 µM of 0%. The substance further gave an inhibition at 0.4 µM in assay [10] of 0%.
With H-HFRWGRFV-NH2, the inhibition at 100 µM in [1] came to 1%; in assay [3], 1%; in assay [12], 72%. The inhibition at 200 µM was 64% in assay [2], 94% in [11] and 80% in assay [13]. Besides, the inhibition at 50 µM in assay [14] came to 67%. In addition, the inhibition at 25 µM in [4] was 26%. The substance also showed an inhibition at 12.5 µM in [5] of 26%. In addition, the inhibition at 6.25 µM in assay [6] is 18%. In [7], this substance returned an inhibition at 3.25 µM of 12%. This substance also displayed an inhibition at 1.62 µM in assay [8] of 11%. This substance yielded an inhibition at 0.81 µM in [9] of 10%. Further, the inhibition at 0.4 µM in assay [10] was 7%.
Turning to H-HYKWGKFV-NH2, the inhibition at 100 µM in assay [1] was found to be 0%; in assay [3], 0%; in assay [12], 25%. Also, the figures for the inhibition at 200 µM in assay [2], in [11] and in assay [13] were 1%, 41% and 0%, respectively. Moreover, the inhibition at 50 µM in assay [14] was 43%. The substance further registered an inhibition at 25 µM in assay [4] of 38%. For the same substance, the inhibition at 12.5 µM in [5] was 34%. This substance returned an inhibition at 6.25 µM in assay [6] of 0%. Further, 3.25 µM produced 0% inhibition in assay [7]. 1.62 µM produced 0% inhibition in assay [8]. This substance displayed an inhibition at 0.81 µM in [9] of 0%. The substance also had an inhibition at 0.4 µM in [10] of 0%.
As to H-HYKWGKYV-NH2, the values for the inhibition at 100 µM in assay [1], in [3] and in assay [12] were 0%, 0% and 42%, respectively. Further, the values for the inhibition at 200 µM in [2], in assay [11] and in assay [13] were 3%, 63% and 0%, respectively. Further, testing at 50 µM in [14] gave an inhibition of 39%. Further, testing at 25 µM in assay [4] gave an inhibition of 22%. Moreover, the inhibition at 12.5 µM in assay [5] turned out to be 19%. Moreover, the inhibition at 6.25 µM in [6] stood at 10%.
With H-HYKWGRFV-NH2, the inhibition at 100 µM in [1] stood at 0%; in assay [3], 0%; in [12] it was 47%. Also, the figures for the inhibition at 200 µM in assay [2], in assay [11] and in [13] were 23%, 89% and 11%, respectively. For the same substance, the inhibition at 6.25 µM in [6] was found to be 19%. This substance also had an inhibition at 3.25 µM in assay [7] of 17%. In assay [8], this substance showed an inhibition at 1.62 µM of 21%. Also, the inhibition at 0.81 µM in [9] was found to be 2%. In assay [10], this substance gave an inhibition at 0.4 µM of 0%.
With H-HYRWGKFV-NH2, the inhibition at 100 µM in assay [1] is 0%; in [3] it was 0%; in assay [12], 21%. The inhibition at 200 µM in [2] was determined as 1%; in assay [11], 35%; in assay [13], 10%. In assay [14], this substance showed an inhibition at 50 µM of 37%. In addition, testing at 25 µM in assay [4] gave an inhibition of 24%. Besides, at 12.5 µM the inhibition in [5] was 21%. The substance further displayed an inhibition at 6.25 µM in assay [6] of 16%. In [7], this substance came in with an inhibition at 3.25 µM of 16%. 1.62 µM produced 5% inhibition in assay [8]. Also, at 0.81 µM the inhibition in assay [9] was 0%. The inhibition at 0.4 µM in [10] worked out at 0%.

Values taken from ChEMBL document CHEMBL1149892, “Structure-antifungal activity relationship of His-Phe-Arg-Trp-Gly-Lys-Pro-Val-NH2 and analogues” (2008).
